Data set [1] is described as follows: Partition coefficient was measured by the shake flask method at pH 7.4. In kind it is physicochemical. The settings on record: octanol/water. The method, boiled down:
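Log P determined by shake-flask partitioning at pH 7.4.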

In data set [2] the target is T1, Sterol O-acyltransferase 1 (Rattus norvegicus, UniProt O70536).
T1 sequence (O70536 whole entry): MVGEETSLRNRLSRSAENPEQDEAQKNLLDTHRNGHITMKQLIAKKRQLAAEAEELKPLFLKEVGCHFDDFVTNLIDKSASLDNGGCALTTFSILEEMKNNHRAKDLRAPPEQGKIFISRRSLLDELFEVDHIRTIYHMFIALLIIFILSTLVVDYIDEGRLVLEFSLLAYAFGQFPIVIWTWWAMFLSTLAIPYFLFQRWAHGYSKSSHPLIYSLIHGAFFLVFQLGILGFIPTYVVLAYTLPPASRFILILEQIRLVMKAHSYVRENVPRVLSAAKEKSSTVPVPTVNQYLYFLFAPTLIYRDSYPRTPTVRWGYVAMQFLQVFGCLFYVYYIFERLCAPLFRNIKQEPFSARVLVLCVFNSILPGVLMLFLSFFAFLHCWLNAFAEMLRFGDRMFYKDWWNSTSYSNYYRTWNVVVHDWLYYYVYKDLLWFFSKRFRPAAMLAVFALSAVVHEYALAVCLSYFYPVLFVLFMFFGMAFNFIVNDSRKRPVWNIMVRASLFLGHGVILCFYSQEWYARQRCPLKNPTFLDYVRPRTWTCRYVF
The experiment in a line: Compound was evaluated for the Acyl coenzyme A:cholesterol acyltransferase inhibition using microsomes isolated from the livers of cholesterol fed rats. Also noted: species or system Liver. The method, boiled down:
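Liver microsomes prepared from cholesterol-fed rats used as ACAT source. IC50 determined from four drug concentrations per assay, in four separate assays, and reported as the mean.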

Data set [3] deals with Caco-2. The data set is described as follows: Activity of compound in an intestine model using Caco-2 cells. Conditions: Homo sapiens, Caco-2, Intestine. In kind it is functional, cell-based. The method, boiled down:
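CaCo-2 intestinal cells incubated with radiolabeled oleic acid in the presence of test agent; ACAT activity in intact cells read as oleate incorporation into cholesteryl esters, with triglyceride and phospholipid incorporation also followed up to 100 µM. IC50 averaged over three separate experiments.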

Data set [4] concerns Rattus norvegicus. The data set is described as follows: […] activity in rats at a dose of 1 mg/kg of compound was determined. Format: functional. Put shortly: (§1)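 Acute model in rats: one dose given, then ad libitum overnight feeding of chow supplemented with peanut oil (5.5%), cholesterol (1.5%) and cholic acid (0.5%). Plasma cholesterol measured; n = 5/group; mean ± SEM; percent change relative to PCC-fed controls. ED50 is the dose that lowers plasma cholesterol by 50%.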

Data set [5] relates to Rattus norvegicus. The experiment in a line: […] activity in rats at a dose of 10 mg/kg was determined. Format: functional. Put shortly:
as §1

Data set [6] relates to Rattus norvegicus. The data set is described as follows: […] activity in rats at a dose of 3 mg/kg of compound was determined. Format: functional. The method, boiled down: as §1
Data set [7] relates to Rattus norvegicus. The data set is described as follows: […] activity in rats at a dose of 30 mg/kg was determined. In kind it is functional. Put shortly: as §1
Data set [8] has as its system Rattus norvegicus. The data set is described as follows: Anti hypercholesterolemic activity in rats at a dose of 0.3 mg/kg of compound was determined. In kind it is functional. The method, boiled down: as §1
The species named for data set [9] is Rattus norvegicus. The data set is described as follows: Dose required to lower the plasma cholesterol by 50% in rats was determined. In kind it is functional. The method, boiled down:
as §1

Data set [10] has as its system Rattus norvegicus. The data set is described as follows: Chronic effect on preestablished dyslipidemia in rats for HDL-C at 0.3 mg/kg of compound was determined. Format: functional. Put shortly:
(§2)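 Plasma total cholesterol measured; HDL-C separated by dextran sulfate precipitation of whole plasma, nonHDL-C derived. n = 5/group, mean ± SEM, % change versus PCC-fed controls; chow-fed controls included.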

The subject of data set [11] is Rattus norvegicus. The data set is described as follows: Chronic effect on preestablished dyslipidemia in rats for HDL-C at 10 […] of compound was determined. Format: functional. The method, boiled down: as §2
The test system of data set [12] is Rattus norvegicus. The data set is described as follows: Chronic effect on preestablished dyslipidemia in rats for HDL-C at 1 mg/kg of compound was determined. In kind it is functional. Put shortly: as §2
Data set [13] deals with Rattus norvegicus. The data set is described as follows: Chronic effect on preestablished dyslipidemia in rats for HDL-C at 30 mg/kg of compound was determined. In kind it is functional. The method, boiled down:
as §2

Data set [14] deals with Rattus norvegicus. The data set is described as follows: Chronic effect on preestablished dyslipidemia in rats for HDL-C at 3 mg/kg of compound was determined. Format: functional. Put shortly:
as §2

In data set [15] the test system is Rattus norvegicus. The experiment in a line: Chronic effect on preestablished dyslipidemia in rats for nonHDL-C at 0.3 mg/kg of compound was determined. In kind it is functional. Put shortly:
as §2

The test system of data set [16] is Rattus norvegicus. The data set is described as follows: Chronic effect on preestablished dyslipidemia in rats for nonHDL-C at 10 mg/kg of compound was determined. In kind it is functional. The method, boiled down:
as §2

Data set [17] has as its system Rattus norvegicus. The experiment in a line: Chronic effect on preestablished dyslipidemia in rats for nonHDL-C at 1 mg/kg of compound was determined. In kind it is functional. Put shortly: as §2
The subject of data set [18] is Rattus norvegicus. The data set is described as follows: Chronic effect on preestablished dyslipidemia in rats for nonHDL-C at 30 mg/kg of compound was determined. In kind it is functional. The method, boiled down:
as §2

The subject of data set [19] is Rattus norvegicus. The data set is described as follows: Chronic effect on preestablished dyslipidemia in rats for nonHDL-C at 3 mg/kg of compound was determined. Format: functional. Put shortly: as §2
Data set [20] deals with Rattus norvegicus. The experiment in a line: Chronic effect on preestablished dyslipidemia in rats for total cholesterol at 0.3 mg/kg of compound was determined. Format: functional. The method, boiled down:
as §2

Data set [21] deals with Rattus norvegicus. The experiment in a line: Chronic effect on preestablished dyslipidemia in rats for total cholesterol at 1 mg/kg of compound was determined. In kind it is functional. The method, boiled down:
as §2

Data set [22] has as its system Rattus norvegicus. The experiment in a line: Chronic effect on preestablished dyslipidemia in rats for total cholesterol at 10 mg/kg of compound was determined. Format: functional. The method, boiled down:
as §2

Data set [23] has as its system Rattus norvegicus. The data set is described as follows: Chronic effect on preestablished dyslipidemia in rats for total cholesterol at 3 mg/kg of compound was determined. In kind it is functional. Put shortly:
as §2

Data set [24] has as its system Rattus norvegicus. The experiment in a line: Chronic effect on preestablished dyslipidemia in rats for total cholesterol at 30 mg/kg of compound was determined. In kind it is functional. Put shortly: as §2
Data set [25] addresses T1, Sterol O-acyltransferase 1. The experiment in a line: Compound was evaluated for the Acyl coenzyme A:cholesterol acyltransferase inhibition using microsomes isolated from the livers of cholesterol fed rats. Also noted: species or system Liver. Put shortly:
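Liver microsomes from cholesterol-fed rats served as the ACAT source. IC50 was determined in four separate assays, each using four drug concentrations, and averaged.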

For data set [26], the system named is Rattus norvegicus. The experiment in a line: […] activity in rats at a dose of 10 mg/kg of compound was determined. Format: functional. The method, boiled down:
as §1

For data set [27], the system named is Rattus norvegicus. The experiment in a line: […] activity in rats at a dose of 100 mg/kg of compound was determined. In kind it is functional. The method, boiled down:
as §1

Data set [28] relates to Rattus norvegicus. The experiment in a line: […] activity in rats at a dose of 30 mg/kg of compound was determined. In kind it is functional. Put shortly:
as §1

The subject of data set [29] is Rattus norvegicus. The data set is described as follows: Chronic effect on preestablished dyslipidemia in rats for HDL-C at 100 mg/kg of compound was determined. Format: functional. Put shortly: as §2
Data set [30] relates to Rattus norvegicus. The experiment in a line: Chronic effect on preestablished dyslipidemia in rats for HDL-C at 10 mg/kg of compound was determined. In kind it is functional. Put shortly:
as §2

In data set [31] the test system is Rattus norvegicus. The data set is described as follows: Chronic effect on preestablished dyslipidemia in rats for nonHDL-C at 100 mg/kg of compound was determined. In kind it is functional. Put shortly:
as §2

Data set [32] relates to Rattus norvegicus. The data set is described as follows: Chronic effect on preestablished dyslipidemia in rats for total cholesterol at 100 mg/kg of compound was determined. In kind it is functional. The method, boiled down: as §2

pIC50: −log10 of the molar value.

The text below walks through data of ChEMBL document CHEMBL1127335, “Inhibitors of acyl-CoA: cholesterol O-acyl transferase (ACAT) as hypocholesterolemic agents. 6. The first water-soluble ACAT inhibitor with lipid-regulating activity” (J Med Chem, 1994).

Take `CC(C)c1cccc(C(C)C)c1OC(=O)[N-]S(=O)(=O)Oc1c(C(C)C)cccc1C(C)C.[Na+]`: the logD in data set [1] is 2.98. Further, the pIC50 in [2] is 5.28; in data set [3] it was 6.03. The Activity amounted to 98 in data set [4]; 56 in data set [5]; 78 in data set [6]; 50 in data set [7]; 142 in [8]. For the same compound, the 50% effect level in [9] (ED50) was put at a dose of 1.8 mg/kg. Also, the Effect in [10] was 11 mg/dL; in data set [11], 52 mg/dL; in data set [12], 25 mg/dL; in [13], 44 mg/dL; in data set [14], 39 mg/dL; in [15], 192 mg/dL. In addition, the Effect in [16] stood at 59 mg/dL; in data set [17] it was 102 mg/dL; in data set [18] it was 47 mg/dL; in data set [19], 53 mg/dL; in data set [20], 204 mg/dL; in [21], 127 mg/dL. Also, the Effect in [22] was 111 mg/dL; in data set [23], 92 mg/dL; in data set [24], 91 mg/dL.
Consider `CCCCCCCN(CCCCCSc1nc(-c2ccccc2)c(-c2ccccc2)[nH]1)C(=O)Nc1ccc(F)cc1F` [LECIMIBIDE], for which, in [25], the pIC50 was 7.74. The Activity in [4] is recorded as 158; in data set [26], 77; in [27] it was 79; in data set [6], 122; in data set [28] it was 74. In addition, the ED50 in data set [9] amounted to 15.2 mg/kg. Moreover, the Effect was determined as 32 mg/dL in data set [29]; 18 mg/dL in data set [30]; 10 mg/dL in [12]; 21 mg/dL in [13]; 14 mg/dL in data set [14]; 87 mg/dL in data set [31]. Also, the Effect in data set [16] is 135 mg/dL; in [17] it was 234 mg/dL; in [18] it was 98 mg/dL; in data set [19] it was 203 mg/dL; in data set [21], 244 mg/dL; in data set [32], 119 mg/dL. For the same compound, the values for the Effect in [22], in data set [23] and in data set [24] were 154 mg/dL, 217 mg/dL and 120 mg/dL, respectively.

The logD is the decadic logarithm of the distribution of all forms, ionised or not, between an organic phase and buffer at a given pH. The low end stands for a more hydrophilic compound, the high end for a more lipophilic compound. By pIC50 is commonly meant the IC50 on a negative log10 scale, so that one unit is a factor of ten. A high value points to a small IC50. The term ED50 denotes the dose that gives a 50% effect, or the effect in half of the subjects. Low readings indicate an effect at a small dose, high ones a need for a large dose.
